The list is not random: actives were taken first. Their share in the collection is about 3.7%.
KCNK3 inh – human KCNK3 channel inhibition, primary screen; O14649; CHO-KCNK3 thallium flux, FluxOR fluorescence; stronger effect = lower value; B-score at 10 µM; 340,000 tested, 0.84% active; AID 602410;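 active = B-score under library mean minus 4 SD, starting fluorescence ratio at most library mean plus 5 SD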;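 note: more negative B-score means stronger inhibition of thallium flux through KCNK3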
KCNK9 inh – blocks the human KCNK9 two-pore domain potassium channel | Q9NPC2 | HEK293 KCNK9, FluxOR thallium flux fluorescence; stronger effect = lower value | B-score at 10 µM | 310,000 tested, 1.2% active | AID 488922;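 active = ratio B-score over 3 SD below the library mean, with starting fluorescence within 5 SD of its mean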;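 note: negative B-score means less thallium flux so channel inhibition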
hERG protect – shields human hERG channel from block by proarrhythmic agents; Q12809; AID 1511; CHO-hERG, FluxOR thallium flux, dofetilide IC70 present; 310,000 tested, 0.51% active; activation (rescue from dofetilide block), less the hit threshold, % at 10 µM;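 active = activation above the mean of controls blocked by dofetilide plus 5 SD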;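 note: thallium influx through hERG after potassium depolarization seen as dye fluorescence rise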
Kir21 inh – blocks the mouse Kir2.1 inward-rectifier potassium channel | P35561 | HEK293-Kir2.1, FluxOR thallium flux fluorescence; stronger effect = lower value | B-score at 10 µM | 310,000 tested, 0.85% active | AID 1672;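 active = fluorescence ratio B-score at or below minus 3 SD of library scores, with starting-brightness B-score within 2 SD, cut at about -4.2 in these data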;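 note: channel flux triggered by added potassium and thallium sulfate stimulus; B-score of peak minus minimum fluorescence over baseline after thallium stimulus; more negative B-score means stronger Kir2.1 block with less thallium influx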
KCNQ1 pot – potentiates or activates the human KCNQ1 potassium channel; 310,000 tested, 0.35% active; P51787; AID 2648; B-score at 10 µM; CHO-K1 KCNQ1, thallium flux FluxOR fluorescence; stronger effect = higher value;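 active = fluorescence ratio B-score, a plate-corrected score, at least three library SD, with initial intensity B-score within 5 SD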
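Medium – assay buffer, equal DMSO in all wells · Material – CHO-K1 cell line with stable KCNQ1 potassium channel expression · Signal – kinetic FluxOR thallium fluorescence, 10-s 1-Hz baseline, 110-s post-stimulus read · Compound – single concentration per compound, DMSO matched to controls · Schedule – 37 °C overnight plating, 90-min dark dye load, 20-min compound pretreatment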
KCNQ1 inh – human KCNQ1 channel inhibition; P51787; CHO-K1 KCNQ1, FluxOR thallium flux fluorescence; stronger effect = higher value; B-score at 10 µM; 310,000 tested, 1.3% active; AID 2642;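 active = compounds whose thallium flux B-score, printed positive for inhibition, exceeds three library SD while starting fluorescence stays within three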;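 note: channel opened by potassium depolarization with thallium stimulus after 20 min compound exposure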
Hits are given with their value; i = inactive; nt = not tested or not shown.

SMILES	KCNK3 inh	KCNK9 inh	hERG protect	Kir21 inh	KCNQ1 pot	KCNQ1 inh
O=C(NN=C1CCCC1)c1[nH]c2ccc(Cl)cc2c1-c1ccccc1	i	i	i	i	i	6
Cc1ccc(C2(c3ccccc3)NC(=O)N(CC(=O)N(C)C3CCS(=O)(=O)C3)C2=O)cc1C (stereo not drawn)	i	nt	nt	nt	nt	nt
Cc1[nH]n2c(=O)cc(-c3ccc([N+](=O)[O-])cc3)nc2c1-c1ccccc1	i	i	i	i	i	7
C=CCN(C(=O)C1CSC2(C)CCC(=O)N12)c1nc(-c2ccccc2)cs1 (stereo not drawn)	i	i	i	i	i	6
Nc1nnc(SCC(=O)NNC(=O)c2ccc(F)cc2)s1	i	nt	nt	nt	nt	nt
CNc1ccccc1NC(=O)C1CCCN1C(=O)OCc1ccccc1 (stereo not drawn)	i	i	i	i	i	i
CCOC(=O)CSC1=C(C#N)C(c2ccc(C)o2)CC(=O)N1 (stereo not drawn)	i	i	i	-4.4	i	i
OC1(c2ccccc2)CCN(Cc2ccccc2)CC1	i	i	i	-7.58	i	i
Cc1cc(N/N=C/c2cccc([N+](=O)[O-])c2)nc(-n2nc(C)cc2C)n1	i	i	i	i	i	i
COc1ccc(C[C@H]2CN3C(=NC[C@@H]3Cc3ccccc3)N2CCNC(=O)CCC2CCCCC2)cc1	i	i	i	-11	i	i
CC1(C)CC(=O)C=C(Nc2ccc([N+](=O)[O-])cc2)C1	i	i	i	i	i	i
Cc1ccc(N2CC(C(=O)Nc3ncc([N+](=O)[O-])s3)CC2=O)cc1 (stereo not drawn)	i	i	i	i	i	6
CN(C(=S)NC(=O)c1ccc(F)cc1)C1CCCCC1	i	i	i	i	8	i
CCn1cc(S(=O)(=O)Nc2ncccn2)cn1	i	i	i	i	i	i
Cc1[nH]n2c(=O)cc(C(C)C)nc2c1-c1ccccc1	i	i	i	i	i	i
O=C1c2ccccc2NC(c2ccc(Br)s2)N1O (stereo not drawn)	i	i	21	i	22	i
Fc1ccc(N/N=C/c2ccc(N3CCOCC3)cc2)c(F)c1	i	i	i	i	i	i
Cc1ccc(C)c2sc(NC(=O)c3ccc(N4CCCCC4)c([N+](=O)[O-])c3)nc12	i	-7.8	i	i	i	i
CCOC(=O)C1=C(C)NC(C)=C(C(=O)OCC)C1/C=C/c1ccccc1OC	i	i	i	i	i	i
O=C(NCc1ccccc1)c1cccc(NC(=O)C2CC2)c1	i	nt	nt	nt	nt	nt
COc1ccc(NC(=O)CN2C(=O)NC(C)(C3CC3)C2=O)c(OC)c1 (stereo not drawn)	i	nt	nt	nt	nt	nt
CCc1c(C)nc2ccc(Br)cc2c1SCCC#N	i	i	i	i	i	i
CCOC(=O)c1nn(-c2ccc(Cl)cc2)c(C)cc1=O	i	i	i	i	i	i
O=C(c1ccccc1SCc1ccccc1)N1CCCCCC1	i	i	i	-4.5	i	i
COc1ccccc1Nc1nc(NCC2CCCO2)c2ccccc2n1 (stereo not drawn)	i	i	i	-12	i	i
SMILES	KCNK3 inh	KCNK9 inh	hERG protect	Kir21 inh	KCNQ1 pot	KCNQ1 inh
O=C(NC1CC2CCC(C1)N2Cc1nnnn1Cc1ccco1)NC12CC3CC(CC(C3)C1)C2 (stereo not drawn)	i	i	i	i	i	i
Cc1ccccc1-n1c(=O)c2ccccc2n2nnnc12	i	i	i	i	i	i
Cc1ccc(S(=O)(=O)Nc2ccc(S(=O)(=O)Nc3nccs3)cc2)c([N+](=O)[O-])c1	i	i	i	i	i	i
Cc1cnc(=O)[nH]c1SCc1ccc([N+](=O)[O-])cc1	i	-7.3	i	i	i	i
CCSc1nc2ccccc2n1Cc1ccccc1F	i	i	i	i	i	i
Clc1ccc(C2[C@H]3CN(Cc4ccc(-c5ccccc5)cc4)[C@H](c4ccccc4)C34CC2(c2ccccc2)C4)cn1 (stereo partly drawn)	nt	i	i	i	i	i
CC(C)c1cc(=O)oc2c3c4c(cc12)CCCN4CCC3	i	i	i	i	i	i
COc1ccc(S(=O)(=O)Nc2cc3c4c(c2)CCN4C(=O)CC3)cc1OC	i	i	i	i	i	i
COc1ccc(C(=O)CC(=O)C(=O)Nc2ccccc2C(F)(F)F)cc1	i	i	7.8	i	12	i
Cc1ccc(/C=c2\sc3n(c2=O)CN(c2ccc(Br)cc2)CN=3)o1	i	i	i	i	i	i
C/C(=N\NC(=O)c1cc2ccccc2cc1O)c1ccc(C)o1	i	i	8.9	i	26	i
CCOCCCNC(=O)C(NC(=O)Cc1cccs1)c1ccc(C)cc1 (stereo not drawn)	i	i	12.0	i	i	i
O=C(COCC(=O)Nc1cccc(C(F)(F)F)c1)Nc1cccc(C(F)(F)F)c1	i	i	i	i	i	i
N#CC1=C(N)NC(SCC(=O)c2ccc(Br)cc2)=C(C#N)C12CCCCC2	i	i	i	i	i	12
Cc1ccc(NC(=O)CSCC(=O)Nc2cc(Cl)ccc2N2CCN(C)CC2)cc1	i	i	i	-5.25	i	i
O=C(NCCCn1ccnc1)/C(=C\c1ccc(Br)cc1)NC(=O)c1ccccc1F	i	i	i	i	i	i
COc1nc2ccccc2nc1N1CCN(Cc2ccc3c(c2)OCO3)CC1	i	i	i	i	i	i
COc1nc(-c2ccccc2)cc(C(F)(F)F)n1	i	i	4.7	i	i	i
O=S(=O)(NCCc1cccs1)c1ccc(Br)cc1	i	i	i	-5.3	i	i
Nc1nc2cc(S(=O)(=O)N3CCOCC3)ccc2o1	i	nt	nt	nt	nt	nt
CSc1cccc(NC(=S)NCCCN2CCN(c3ccc(F)cc3)CC2)c1	i	i	i	-5.8	i	i
O=C(CCCC(=O)Nc1cccc(Br)c1)N/N=C/c1cc([N+](=O)[O-])ccc1O	i	i	i	i	i	7
CCC(C)C(NC(=O)c1ccccc1NC(=O)c1ccc(OC)cc1)C(=O)NCc1ccco1 (stereo not drawn)	i	i	i	i	i	7
COc1ccccc1CCN1CCCC(CN(C)Cc2ccc(OCCO)cc2)C1 (stereo not drawn)	i	i	i	i	i	i
S=c1nc(-c2ccc(Br)cc2)[nH]c2ccccc12	i	i	31.5	i	111	i
SMILES	KCNK3 inh	KCNK9 inh	hERG protect	Kir21 inh	KCNQ1 pot	KCNQ1 inh
CCCCC(CC)C(=O)Nc1ccc(C)c(O)c1 (stereo not drawn)	i	-7.48	i	i	i	i
CCOC(=O)N1CCN(S(=O)(=O)c2ccc3c(c2)OCC(=O)N3)CC1	i	i	10	i	i	i
O=c1cc(Cl)c(-c2ccccc2)nn1Cc1ccc(Cl)cc1	i	i	i	i	i	i
COc1cnn(-c2ccccc2)c(=O)c1SCc1ccc(Cl)cc1Cl	i	i	i	i	i	i
CC(=O)c1ccc(N2CCN(C(=O)/C=C/c3ccc(S(=O)(=O)N4CCOCC4)cc3)CC2)cc1	i	i	i	i	i	i
CC(NC(=O)CSCc1ccc(Br)cc1)c1ccccc1 (stereo not drawn)	i	i	i	i	i	i
Cc1ccc(C)c(NC(=O)C(=O)NCC2CCCN2S(=O)(=O)c2cccs2)c1 (stereo not drawn)	i	-7.24	i	i	i	i

Assay outcomes deposited in PubChem BioAssay by Johns Hopkins Ion Channel Center.
